{"source": "ChEMBL document CHEMBL1143933", "about": "“Synthesis, dopaminergic profile, and molecular dynamics calculations of N-aralkyl substituted 2-aminoindans” (Bioorg Med Chem, 2008)", "format_in_all_cases": "functional, organism-based", "key": {"[1]": {"tested_on": "Rattus norvegicus", "assay": "Reduction of apomorphine-induced stereotyped behavior in Sprague-Dawley rat at 6 ug/ul, icv", "method_in_brief": "(§1)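 Rats cannulated in the right lateral ventricle. ICV infusion of 0.6 or 6.0 µg/5 µl, or 0.9% NaCl, at 0.5 µl/min. Apomorphine HCl (1 mg/kg) given 1 min before observation began. Stereotyped gnawing recorded by computer at 4.5 min intervals for 45 min. Four rats per measurement; means ± SEM; ANOVA with Duncan's multiple range test.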"}, "[2]": {"tested_on": "Rattus norvegicus", "assay": "Induction of stereotyped behavior in Sprague-Dawley rat at 0.6 ug/ul, icv", "method_in_brief": "(§2)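 Cannula placed in the right lateral ventricle under pentobarbital (40 mg/kg, ip) at 0.40 mm bregma, 1.1 mm lateral, 2.2 mm ventral. After 3 days, compound (0.6 or 6.0 µg/5 µl, or 50 µg/5 µl) or 0.9% NaCl infused at 0.5 µl/min. Starting 5 min later, behavior observed for 45 min in Plexiglas chambers. Gnawing recorded by computer at 4.5 min intervals. Four rats per measurement; ANOVA with Duncan's test.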"}, "[3]": {"tested_on": "Rattus norvegicus", "assay": "Inhibition of dopamine-induced natriuresis in icv dosed Sprague-Dawley rat", "method_in_brief": "(§3)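 Male Sprague-Dawley rats (220–280 g) with a left lateral ventricle cannula. ICV pretreatment of 50 µg/5 µl, or vehicle 5 µl, given 15 min before ICV dopamine (100 µg/5 µl) or saline, then oral water 20 ml/kg. Urine volume and sodium (flame photometry) measured over 3 h and 6 h collections. N = 6–8; two-way ANOVA with Newman–Keuls.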"}, "[4]": {"tested_on": "Rattus norvegicus", "assay": "Inhibition of dopamine-induced diuresis in icv dosed Sprague-Dawley rat", "method_in_brief": "as §3"}, "[5]": {"tested_on": "Rattus norvegicus", "assay": "Natriuretic effect in icv dosed Sprague-Dawley rat assessed as increase in sodium excretion after 6 hrs", "method_in_brief": "(§4)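 Adult male Sprague-Dawley rats (220–280 g) fitted with a cannula in the left lateral cerebroventricle under pentobarbital (40 mg/kg, ip), then allowed at least 3 days of recovery. Single ICV injection of 50 µg/10 µl, or vehicle NaCl 0.9%. Oral water load of 20 ml/kg, then individual metabolic cages. Urine collected at 3 and 6 h, with the bladder emptied at 6 h. Sodium measured by flame photometry. N = 6–8 per group; two-way ANOVA with Newman–Keuls.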"}, "[6]": {"tested_on": "Rattus norvegicus", "assay": "Diuretic effect in icv dosed Sprague-Dawley rat assessed as increase in urine volume after 6 hrs", "method_in_brief": "as §4"}, "[7]": {"tested_on": "Rattus norvegicus", "assay": "Reduction of apomorphine-induced stereotyped behavior in Sprague-Dawley rat at 0.6 ug/ul, icv", "method_in_brief": "as §1"}, "[8]": {"tested_on": "Rattus norvegicus", "assay": "Natriuretic effect in icv dosed Sprague-Dawley rat assessed as increase in sodium excretion after 3 hrs", "method_in_brief": "as §4"}, "[9]": {"tested_on": "Rattus norvegicus", "assay": "Induction of stereotyped behavior in Sprague-Dawley rat at 6 ug/ul, icv", "method_in_brief": "as §2"}, "[10]": {"tested_on": "Rattus norvegicus", "assay": "Induction of stereotyped behavior in icv dosed Sprague-Dawley rat", "method_in_brief": "as §2"}}, "note": "Activity calls are given as the source filed them. The calls are words filed in the database; no cut-off is given here."}
{"smiles": "CC(Cc1ccc(O)c(O)c1)NC1Cc2ccc(O)c(O)c2C1", "note": "(configuration not stated)", "values": [{"measurement": "Activity", "setting": "[1]", "value": "Active"}, {"measurement": "Activity", "setting": "[2]", "value": "inactive"}, {"measurement": "Activity", "setting": "[3]", "value": "Active"}, {"measurement": "Activity", "setting": "[4]", "value": "Active"}, {"measurement": "Activity", "setting": "[5]", "value": "inactive"}, {"measurement": "Activity", "setting": "[6]", "value": "inactive"}, {"measurement": "Activity", "setting": "[7]", "value": "Active"}, {"measurement": "Activity", "setting": "[8]", "value": "inactive"}, {"measurement": "Activity", "setting": "[9]", "value": "inactive"}]}
{"smiles": "CCC(C)NC1Cc2ccc(O)c(O)c2C1", "note": "(configuration not stated)", "values": [{"measurement": "Activity", "setting": "[10]", "value": "Active"}, {"measurement": "Activity", "setting": "[5]", "value": "Active"}, {"measurement": "Activity", "setting": "[6]", "value": "Active"}]}
